G6PDH counter: counter-screen for G6PDH assay hits: L. mesenteroides G6PDH inhibition; Purified L. mesenteroides G6PDH, diaphorase/resazurin coupled fluorescence, 45 min; inhibition, % at 5 µM; actives 0.12% (n = 200,000); AID 1020; in the data active means inhibition above about 50%
HKDC1 inhibitor: blocks human hexokinase HKDC1 activity | recombinant HKDC1, G6PDH/diaphorase resazurin coupled fluorescence | Q2TB90 | actives 0.16% (n = 340,000) | AID 493160 | inhibition, % at 20 µM;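 active means inhibition above about 35% when tested at 20 µM, limit read from the data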;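 further: plate controls were DMSO wells with enzyme for no effect and DMSO wells lacking enzyme for full effect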
Target sequence (Q2TB90 whole entry, looked up): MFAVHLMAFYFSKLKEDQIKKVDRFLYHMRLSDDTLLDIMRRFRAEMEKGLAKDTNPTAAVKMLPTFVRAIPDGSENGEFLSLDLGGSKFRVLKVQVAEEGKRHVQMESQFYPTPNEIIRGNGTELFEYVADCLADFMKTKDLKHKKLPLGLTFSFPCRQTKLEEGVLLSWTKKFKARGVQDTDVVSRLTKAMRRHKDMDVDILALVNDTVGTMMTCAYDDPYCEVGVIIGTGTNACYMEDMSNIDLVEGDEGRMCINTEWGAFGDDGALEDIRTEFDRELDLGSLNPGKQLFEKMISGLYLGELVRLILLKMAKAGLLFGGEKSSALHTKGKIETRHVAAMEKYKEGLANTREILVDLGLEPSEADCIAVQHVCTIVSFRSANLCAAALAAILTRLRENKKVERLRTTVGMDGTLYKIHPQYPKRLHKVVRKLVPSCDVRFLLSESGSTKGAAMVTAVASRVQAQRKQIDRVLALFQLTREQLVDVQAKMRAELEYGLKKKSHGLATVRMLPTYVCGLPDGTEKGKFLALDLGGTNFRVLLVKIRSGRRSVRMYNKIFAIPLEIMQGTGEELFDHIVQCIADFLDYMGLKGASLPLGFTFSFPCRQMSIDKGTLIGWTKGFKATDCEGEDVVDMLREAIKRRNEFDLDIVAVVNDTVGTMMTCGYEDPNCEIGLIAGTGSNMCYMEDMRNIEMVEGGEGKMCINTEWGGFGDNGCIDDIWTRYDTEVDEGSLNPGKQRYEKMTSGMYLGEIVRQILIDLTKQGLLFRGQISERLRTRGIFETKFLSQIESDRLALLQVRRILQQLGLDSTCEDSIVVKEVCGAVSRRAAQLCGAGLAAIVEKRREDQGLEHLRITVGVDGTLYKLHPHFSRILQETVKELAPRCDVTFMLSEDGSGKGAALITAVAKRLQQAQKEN
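Test system: recombinant HKDC1 (HK5) hexokinase enzyme, produced in-house / Doses: 20 µM test compound, 1% DMSO / Timing: 90 min, room temperature / Detection: G6PDH/diaphorase-coupled fluorescence, 1 mM NADP, 100 µM resazurin, 525/613 nm / Control set: DMSO wells with and without enzyme mix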
Diaph inh CS: inhibits diaphorase or chemically oxidizes, flagging diaphorase assay artifacts; actives 0.69% (n = 190,000); diaphorase resazurin-to-resorufin fluorescence, NADH, 16 min; bacterial (C. kluyveri) enzyme, not human; inhibition, % at 20 µM; AID 1217;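 active means primary screen inhibition at 20 µM above a set limit, cut at about 50% in these data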;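 further: plate controls were DMSO with full reaction for no effect and wells lacking NADH for full effect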
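Test system: bacterial diaphorase enzyme (C. kluyveri); Quantity: 0.14 U/mL diaphorase, enzyme working solution; Times: reaction incubation of 16 min at room temperature; Measured by: fluorescence of resorufin formed from resazurin, Ex 544/Em 590 nm; Benchmarks: positive control minus NADH, DMSO neutral control.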
Diaph act CS: counter-screen for diaphorase-based assays: diaphorase activators and chemical reducers; Diaphorase/resazurin coupled assay, resorufin fluorescence, 16 min; stronger effect = higher value; 1 = vehicle wells, 0 = NADH-free wells; activation factor at 20 µM; actives 0.005% (n = 190,000); AID 1229;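 active means diaphorase activity raised at least twofold by the compound at 20 µM; inactive means activation factor below 2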
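Test system: Clostridium kluyveri diaphorase, purified enzyme. Buffer or medium: 50 mM HEPES pH 7.4 buffer plus MgCl2 and Tween 20. Also added: 0.114 mM NADH and 0.1 mM resazurin, final amounts. Dosing: compound 20 µM once, DMSO 1%. Schedule: 16 min enzyme reaction, ambient temperature. Detection: fluorescence of resorufin, 544 nm excitation, 590 nm emission.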
PfG6PD inh: PfG6PD (Plasmodium falciparum) enzyme inhibition | PfGluPho enzyme, NADPH resazurin-diaphorase fluorescence | actives 0.78% (n = 350,000) | inhibition, % at 20 µM;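 active means inhibition reaching at least a set limit at 20 µM in the primary screen, cut at about 59% in these data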;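 further: 0% = DMSO wells with substrate and 100% = DMSO wells lacking glucose-6-phosphate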
Tb hexokinase: T. brucei hexokinase 1 inhibition; actives 0.11% (n = 220,000); recombinant TbHK1, G6PDH-coupled NADH A340; inhibition, % at 10 µM;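 active means inhibition of 50% or more in the single-dose primary screen; inactive means inhibition below 50%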
PfG6PD confirm: confirmation of Plasmodium falciparum G6PD inhibitors; shares compounds with PfG6PD inh; recombinant PfGluPho, NADPH-diaphorase-resazurin fluorescence; inhibition, % at 20 µM; actives 34% (n = 2,400); AID 504753;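 active means inhibition of at least 50% at 20 µM in any single replicate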;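 further: 0% = DMSO with substrate and 100% = DMSO lacking glucose-6-phosphate substrate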
Diaphorase 10uM: diaphorase inhibition or oxidation at 10 uM NADPH | shares compounds with PfG6PD inh | diaphorase-coupled resazurin reduction, fluorescence, NADPH 10 uM | inhibition, % at 20 µM | actives 39% (n = 820) | AID 504862;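 active means average inhibition reaching 50% or more with the compound at 20 µM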;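 further: resorufin red fluorescence formed as diaphorase reduces resazurin using NADPH; 0% = DMSO with enzyme and 100% = DMSO without enzyme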
Diaphorase 30uM: inhibits diaphorase or oxidizes, flagging false PfG6PD hits. shares compounds with PfG6PD inh. Diaphorase/resazurin coupled assay, resorufin fluorescence, 30 uM NADPH. inhibition, % at 20 µM. actives 29% (n = 820);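 active means inhibition averaging 50% or more, tested at 20 µM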;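 further: 0% = DMSO with enzyme and 100% = DMSO wells lacking diaphorase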
Active calls of the source: *. A selection: hits, their analogues and other compounds. The true share with any hit is near 1.3%.

Results for O=C(CNC(=O)c1cccs1)OCC(=O)c1ccc([N+](=O)[O-])cc1 ?
G6PDH counter: 10; HKDC1 inhibitor: -1; Diaph inh CS: -2; Diaph act CS: 1; PfG6PD inh: 68*; Tb hexokinase: 7; PfG6PD confirm: 49*; Diaphorase 10uM: -8; Diaphorase 30uM: -10

How did COc1ccccc1NS(=O)(=O)c1cc(NC(=O)C(C)C)ccc1N1CCCCC1 do in these assays?
G6PDH counter: 4; HKDC1 inhibitor: -2; Diaph inh CS: 19; Diaph act CS: 0.8; PfG6PD inh: 61*; Tb hexokinase: -1; PfG6PD confirm: 18

What do the screens show for `Cc1c(S(=O)(=O)NC2CCCCC2)c(=O)n(C)c(=O)n1C`?
HKDC1 inhibitor: -5; PfG6PD inh: 5

What do the screens show for `CCOC(=O)C1=C(CSc2nc(-c3ccncc3)ccc2C#N)OC(N)=C(C#N)C1c1ccc(OC)cc1` (stereo not given)?
G6PDH counter: 9; HKDC1 inhibitor: 11; Diaph inh CS: 14; Diaph act CS: 0.9; PfG6PD inh: 59*; Tb hexokinase: -33; PfG6PD confirm: 10

Results for COc1ccc(C(=O)NNC(=O)COc2ccc(Cl)cc2)c(OC)c1 ?
HKDC1 inhibitor: -5; PfG6PD inh: -35

How did Cc1noc(C)c1NC(=O)Nc1cccc2c1O[C@H](CN(C)C(=O)Nc1ccc(C(F)(F)F)cc1)[C@@H](C)CN([C@H](C)CO)C2=O do in these assays?
HKDC1 inhibitor: -3; PfG6PD inh: 2

Results for CCn1c(C)nc2cc(C(=O)N/N=C/c3cccc(OC)c3O)ccc21 ?
G6PDH counter: -8; HKDC1 inhibitor: -12; Diaph inh CS: 28; Diaph act CS: 0.7; PfG6PD inh: -22; Tb hexokinase: -14

What do the screens show for `CC(C)c1nnc(NC(=O)c2cc3ccccc3o2)s1`?
HKDC1 inhibitor: 0; PfG6PD inh: 66*; PfG6PD confirm: 54*; Diaphorase 10uM: 35; Diaphorase 30uM: 10

How did O=C(NCC1COCCO1)c1cc(COc2c(F)cccc2F)on1 (stereo not given) do in these assays?
HKDC1 inhibitor: -1; PfG6PD inh: -18

How did Cc1cccc(C)c1Nc1n[nH]c(=S)s1 do in these assays?
PfG6PD inh: 54

What do the screens show for `C=CCN1C(=O)N/C(=C/c2ccc(C)o2)C1=O`?
G6PDH counter: -9; HKDC1 inhibitor: -12; Diaph inh CS: 13; Diaph act CS: 0.9; PfG6PD inh: 11; Tb hexokinase: -30

Results for O=C(CSc1nc2cc(Cl)ccc2s1)c1cc2ccccc2o1 ?
G6PDH counter: 2; HKDC1 inhibitor: 0; Diaph inh CS: 0; Diaph act CS: 1; PfG6PD inh: 64*; Tb hexokinase: 5; PfG6PD confirm: 5

What do the screens show for `Cn1ncc(Cl)c1C(=O)N/N=C/c1cccc(OC2CSC2)c1`?
G6PDH counter: 0; HKDC1 inhibitor: 4; Diaph inh CS: 3; Diaph act CS: 1; PfG6PD inh: 109*; Tb hexokinase: -6; PfG6PD confirm: 85*; Diaphorase 10uM: 76*; Diaphorase 30uM: 64*

What do the screens show for `CCc1nc(Nc2cccc(O)c2)c2oc3ccccc3c2n1`?
HKDC1 inhibitor: 5; PfG6PD inh: 73*; PfG6PD confirm: 12

Assay outcomes: PubChem BioAssay, several laboratories
